≈ marks a conversion by molar mass, not a printed value.
How the values were obtained:
[1] = molecular target: T1, Protein farnesyltransferase (Homo sapiens, UniProt P49354+P49356); test: In vitro inhibition against human Farnesyltransferase catalyzed by incorporation of [3H]- FPP into recombinant Ras-CVIM; assay type: protein-complex assay
[2] = molecular target: T1, Protein farnesyltransferase; test: Concentration required to displace 50% of a radiolabeled farnesyltransferase inhibitor from FPTase in cultured Ha-Ras transformed RAT1 cells; assay type: functional, cell-based
[3] = molecular target: T2, Geranylgeranyl transferase type I (Homo sapiens, UniProt P49354+P53609); test: In vitro inhibition against human Geranylgeranyl transferase type I catalyzed by incorporation of [3H]- GGPP (geranylgeranyl pyrophosphate) into biotinylated peptide corresponding to the c-terminus of human Ki-Ras; assay type: protein-complex assay
Method in brief: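 Human GGPTase-I transferred [3H]GGPP onto a biotinylated human Ki-Ras C-terminal peptide. Enzyme and inhibitor were preincubated 30 min with 5 mM ATP before reaction. Some values were instead run without preincubation. IC50 is the concentration halving incorporation.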

[4] = molecular target: T2, Geranylgeranyl transferase type I; test: Minimal concentration required to inhibit Rap 1a processing (prenylation) in PSN-1 cell; assay type: functional, cell-based
Rat1 [5] = test: Inhibition of colony formation in v-H-ras-transformed RAT1 cells; assay type: functional; conditions: Rattus norvegicus
Method in brief: (§1)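 Anchorage-independent growth of ras-transformed RAT1 cells in soft agar, read as colony formation. Potency is reported as IC90 for blocking colonies.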

Rat1 [6] = test: Percent RAT1 cell survival at 10 uM assessed by MTT viability staining; assay type: functional; conditions: Rattus norvegicus, read-out: Survival
Rat1 [7] = test: Inhibition of colony formation in K-ras-transformed RAT1 cells, ranges from 0.3-1; assay type: functional; conditions: Rattus norvegicus; method in brief: as §1

Row | IC50 [1] [nM] | IC50 [2] [nM] | IC50 [3] [nM] | MIC [4] [µM] | SMILES | IC90 (Rat1 [5]) [nM] | viability at 10 µM (Rat1 [6]) [%] | IC90 (Rat1 [7]) [nM]
1 | 2.5 | 8 | 1.3 | 3 (≈ 1.67 µg/mL) | N#Cc1ccc(Cn2cncc2CN2CCN(c3cccc(Cl)c3)C(=O)C2)cc1Oc1cccc(OCCO)c1 |  |  | 
2 |  |  |  | 1 (≈ 0.406 µg/mL) | N#Cc1ccc(Cn2cncc2CN2CCN(c3cccc(Cl)c3)C(=O)C2)cc1 [L-778123 FREE BASE] | 100 |  | 
3 | 18 | 255 | 12 |  | N#Cc1ccc(Cn2cncc2CN2CCN(c3cccc(Cl)c3)C(=O)C2)cc1Sc1ccccc1 |  |  | 
4 | 9 |  | 809 |  | N#Cc1cc(Cn2cncc2CN2CCN(c3cccc(Cl)c3)C(=O)C2)ccc1Oc1ccccc1 |  |  | 
5 | 7 | 41 | 0.7 | 0.3 (≈ 0.16 µg/mL) | N#Cc1ccc(Cn2cncc2CN2CCN(c3cccc(Cl)c3)C(=O)C2)cc1Oc1ccccc1Cl |  |  | 
6 |  |  | 65 |  | O=C1CN(Cc2cncn2Cc2cccc(Oc3ccccc3)c2)CCN1c1cccc(Cl)c1 |  |  | 
7 | 5770 |  | 155 |  | O=C1CN(Cc2cncn2Cc2cccc(Oc3ccccc3)c2)CCN1c1ccc(C(F)(F)F)cc1 |  |  | 
8 | 11 | 17 | 52 | 1 (≈ 0.499 µg/mL) | N#Cc1ccc(Cn2cncc2CN2CCN(c3cccc(Cl)c3)C(=O)C2)cc1Oc1cccnc1 |  |  | 
9 | 32 | 311 | 62 |  | N#Cc1ccc(Cn2cncc2CN2CCN(c3cccc(Cl)c3)C(=O)C2)cc1Oc1ccc(OCc2ccccc2)cc1 |  |  | 
10 | 1 | 48 | 199 |  | N#Cc1ccc(Cn2cncc2CN2CCN(c3cccc(Cl)c3)C(=O)C2)cc1Oc1ccc2ccccc2c1 |  |  | 
11 | 4 |  | 290 |  | N#Cc1ccc(Cn2cncc2CN2CCN(c3cccc(Cl)c3)C(=O)C2)cc1Oc1ccc2c(c1)CCCC2 |  |  | 
12 | 4 | 93 | 20 |  | N#Cc1ccc(Cn2cncc2CN2CCN(c3cccc(Cl)c3)C(=O)C2)cc1Oc1cccc(Cl)c1 |  |  | 
13 | 19 | 350 | 15 |  | N#Cc1ccc(Cn2cncc2CN2CCN(c3cccc(Cl)c3)C(=O)C2)cc1Oc1ccc(Cl)cc1 |  |  | 
14 | 670 |  | 136 |  | O=C1CN(Cc2cncn2Cc2cccc(Oc3ccccc3)c2)CCN1c1ccc(Cl)cc1 |  |  | 

Row | SMILES | IC50 [1] [nM] | IC50 [2] [nM] | IC50 [3] [nM] | MIC [4] [µM] | IC90 (Rat1 [5]) [nM] | viability at 10 µM (Rat1 [6]) [%] | IC90 (Rat1 [7]) [nM]
15 | N#Cc1ccc(Cn2cncc2CN2CCN(c3cccc(Cl)c3)C(=O)C2)cc1Oc1ccccc1 | 7 | 110 | 22 | 1 (≈ 0.498 µg/mL) | 300 | 80 | 1000

— ChEMBL document CHEMBL1134715, “Aryloxy substituted N-arylpiperazinones as dual inhibitors of farnesyltransferase and geranylgeranyltransferase-I” (Bioorg Med Chem Lett, 2001)
